Laboratory results reported in ChEMBL document CHEMBL1137301 (J Med Chem, 2006).

Assays:
[1] = target: T1, Melatonin receptor type 1B (Homo sapiens, UniProt P49286); test: Displacement of 2-[125I]iodomelatonin from human MT2 receptor expressed in NIH3T3 cells; assay type: cell-based
T1 sequence (P49286 whole entry): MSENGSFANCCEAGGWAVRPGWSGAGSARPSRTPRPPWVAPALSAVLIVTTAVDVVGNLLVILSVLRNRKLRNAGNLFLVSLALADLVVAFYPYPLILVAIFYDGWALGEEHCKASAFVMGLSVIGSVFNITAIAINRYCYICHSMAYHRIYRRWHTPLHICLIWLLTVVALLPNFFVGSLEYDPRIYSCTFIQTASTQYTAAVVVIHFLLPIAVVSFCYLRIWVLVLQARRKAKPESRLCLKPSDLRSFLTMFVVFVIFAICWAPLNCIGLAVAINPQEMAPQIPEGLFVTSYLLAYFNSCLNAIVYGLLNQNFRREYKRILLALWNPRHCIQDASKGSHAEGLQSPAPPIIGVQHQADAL

[2] = target: T2, Melatonin receptor type 1B (Homo sapiens) (UniProt P49286); test: Intrinsic activity at human MT2 receptor expressed in NIH3T3 cells assessed as stimulation of [35S]GTP-gamma-S binding relative to MLT; assay type: functional, cell-based
T2 sequence (whole entry): T1 sequence (P49286 whole entry)

[3] = target: T3, Melatonin receptor type 1A (Homo sapiens, UniProt P48039); test: Intrinsic activity at human MT1 receptor expressed in NIH3T3 cells assessed as stimulation of [35S]GTPgammaS binding relative to MLT; assay type: functional, cell-based
[4] = target: T3, Melatonin receptor type 1A; test: Displacement of 2-[125I]iodomelatonin from human MT1 receptor expressed in NIH3T3 cells; assay type: cell-based
[5] = target: T2, Melatonin receptor type 1B (Homo sapiens); test: (§1) Activity at human MT2 receptor expressed in NIH3T3 cells assessed as inhibition of MLT-stimulated [35S]GTPgammaS binding; assay type: functional, cell-based
Procedure, shortened: (§2)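 Antagonism was measured in [35S]GTPγS binding on human MT2 NIH3T3 membranes (30 min, 30 °C; GDP 50 µM, NaCl 100 mM, MgCl2 3 mM). MLT concentration-response curves were run alone and with antagonist at 1, 10, 100 and 1000 nM.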

[6] = target: T3, Melatonin receptor type 1A; test: Activity at human MT1 receptor expressed in NIH3T3 cells assessed as inhibition of MLT-stimulated [35S]GTP-gamma-S binding; assay type: functional, cell-based; settings: filed as partial agonist
[7] = target: T1, Melatonin receptor type 1B; test: as §1; assay type: functional, cell-based; settings: read-out: pA2 (converted); procedure, shortened: as §2
[8] = target: Melatonin receptor (Homo sapiens) (UniProt P48039+P49286); test: Selectivity for human MT2 receptor over MT1 receptor; assay type: protein assay
Procedure, shortened: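 Incubation was 90 min at 37 °C in 50 mM Tris/HCl, pH 7.4, with nonspecific binding defined by 10 µM MLT. Ki came from IC50 via Cheng-Prusoff, mean of at least three runs in duplicate. The ratio compares MT1 and MT2 Ki.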

T3 sequence (P48039 whole entry): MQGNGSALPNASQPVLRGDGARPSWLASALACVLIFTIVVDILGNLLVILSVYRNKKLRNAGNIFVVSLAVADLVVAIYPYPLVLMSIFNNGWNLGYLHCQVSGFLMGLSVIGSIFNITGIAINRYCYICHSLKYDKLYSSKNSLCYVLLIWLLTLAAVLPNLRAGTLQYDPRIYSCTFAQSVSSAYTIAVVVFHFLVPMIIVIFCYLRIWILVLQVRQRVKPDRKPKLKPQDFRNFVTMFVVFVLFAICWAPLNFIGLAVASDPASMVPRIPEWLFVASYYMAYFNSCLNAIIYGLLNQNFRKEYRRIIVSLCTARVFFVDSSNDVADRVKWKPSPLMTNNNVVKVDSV
Melatonin receptor (Homo sapiens), sequence (P48039 whole entry, looked up, one chain of several): as the sequence (P48039 whole entry) above

| Compound | Ki [1] [nM] | Intrinsic activity [2] | Intrinsic activity [3] | Ki [4] [nM] | Activity ([5]; filed as partial agonist) | Activity [6] | Kb [7] [nM] | Activity ([5]; filed as antagonist) | Selectivity ratio [8] |
| --- | --- | --- | --- | --- | --- | --- | --- | --- | --- |
| O=C(NCC=C(c1ccccc1)c1ccccc1)C1CCC1 | 13.2 | -0.2 | -0.18 | 912 | – | – | – | – | – |
| CC(=O)NCC=C(c1ccccc1)c1ccccc1 | 11.5 | 0.19 | -0.03 | 513 | – | – | – | – | – |
| COc1cccc(C(CNC(C)=O)Cc2ccccc2)c1 (configuration not stated) | 204 | -0.18 | -0.23 | 692 | – | – | – | – | – |
| COc1ccc(Cc2ccccc2)c(CCNC(C)=O)c1 | 6.03 | 0.06 | 0.24 | 69.2 | – | – | – | – | – |
| CC(=O)NCC(Cc1ccccc1)c1ccccc1 (configuration not stated) | 417 | -0.43 | -0.3 | 708 | – | – | – | – | – |
| CC(=O)NCCC(c1ccccc1)c1ccccc1 | 141 | -0.23 | -0.19 | 4170 | – | – | – | – | – |
| CC(=O)NC/C(=C/c1ccccc1)c1ccccc1 | 525 | -0.15 | -0.23 | 3630 | – | – | – | – | – |
| CCC(=O)NCC(Cc1ccccc1)c1cccc(OC)c1 (configuration not stated) | 191 | -0.25 | -0.13 | 525 | – | – | – | – | – |
| CC(=O)NC/C(=C\c1ccccc1)c1ccccc1 | 148 | 0.18 | 0.11 | 1200 | – | – | – | – | – |
| CCC(=O)NCCc1cccc(Cc2ccccc2)c1 | 661 | 0.48 | 0.24 | 389 | – | – | – | – | – |

The next compounds have a lower Ki [1] than those just listed; values first:

| Ki [1] [nM] | Intrinsic activity [2] | Intrinsic activity [3] | Ki [4] [nM] | Activity ([5]; filed as partial agonist) | Activity [6] | Kb [7] [nM] | Activity ([5]; filed as antagonist) | Selectivity ratio [8] | Compound |
| --- | --- | --- | --- | --- | --- | --- | --- | --- | --- |
| 0.219 | 0.38 | 0.54 | 2.69 | Partial agonist | Partial agonist | – | – | – | COc1cccc(/C(=C/CNC(C)=O)c2ccccc2)c1 |
| 0.525 | 0.13 | 0.29 | 93.3 | – | – | 0.389 | Antagonist | 178 | COc1cccc(/C(=C/CNC(=O)C2CCC2)c2ccccc2)c1 |
| 2.51 | 0.3 | 0.45 | 229 | – | – | – | – | – | COc1cccc(/C(=C\CNC(C)=O)c2ccccc2)c1 |
| 1.55 | -0.02 | -0.04 | 257 | – | – | – | – | – | COc1cccc(/C(=C\CNC(=O)C2CCC2)c2ccccc2)c1 |
| 5.37 | 0.04 | 0.24 | 2190 | – | – | – | – | 407 | COc1cccc(C(CCNC(C)=O)c2ccccc2)c1 (racemic) |
| 0.275 | 0.34 | 0.2 | 58.9 | Partial agonist | Partial agonist | – | – | 214 | COc1cccc(C(=CCNC(C)=O)c2cccc(OC)c2)c1 |
| 2.63 | 0.27 | 0.21 | 550 | – | – | – | – | 209 | CCCC(=O)NCCC(c1ccccc1)c1cccc(OC)c1 (racemic) |
| 5.01 | 0.28 | 0.31 | 363 | – | – | – | – | – | CCC(=O)NCCC(c1ccccc1)c1cccc(OC)c1 (racemic) |
